Data reported in ChEMBL document CHEMBL4819084, “Discovery of 3,5-dimethylisoxazole derivatives as novel, potent inhibitors for bromodomain and extraterminal domain (BET) family” (Bioorg Med Chem, 2021).

Key:
[1] = molecular target: Bromodomain-containing protein 4 (Homo sapiens, UniProt O60885); test: Inhibition of BRD4-BD1 (unknown origin) preincubated for 15 mins followed by substrate addition and measured after 1 hr
[2] = Cytotoxicity against human MCF-10A cells assessed as inhibition of cell proliferation at 2 uM incubated for 48 hrs by MTT assay; type: cell-based
How it was run: (§1)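 Cryopreserved cells thawed at 37 °C, cultured one day, then seeded at 5000–10,000 cells/well in 96-well plates and left overnight to attach. Compound added at a single concentration or as a gradient series and incubated 48 h. MTT solution added and absorbance read.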

[3] = tested on: CT26; test: Antiproliferative activity against […] assessed as inhibition of cell proliferation at 2 uM incubated for 48 hrs by MTT assay relative to control; type: functional; conditions: Mus musculus; how it was run: as §1
[4] = tested on: MCF7; test: Antiproliferative activity against human MCF7 cells assessed as inhibition of cell proliferation at 2 uM incubated for 48 hrs by MTT assay relative to control; type: functional; how it was run: as §1
[5] = tested on: HepG2; test: Antiproliferative activity against human HepG2 cells assessed as inhibition of cell proliferation at 2 uM incubated for 48 hrs by MTT assay relative to control; type: functional; how it was run: as §1
[6] = tested on: HCT-116; test: Antiproliferative activity against human HCT-116 cells assessed as inhibition of cell proliferation at 2 uM incubated for 48 hrs by MTT assay relative to control; type: functional; how it was run: as §1
[7] = tested on: U-266; test: Antiproliferative activity against human U-266 cells assessed as inhibition of cell proliferation at 0.1 uM incubated for 48 hrs by MTT assay relative to control; type: functional; how it was run: as §1
[8] = tested on: CT26; test: Antiproliferative activity against […] assessed as inhibition of cell proliferation incubated for 48 hrs by MTT assay; type: functional, cell-based; conditions: Mus musculus, CT26, 48 h; how it was run: as §1
[9] = tested on: HepG2; test: Antiproliferative activity against human HepG2 cells assessed as inhibition of cell proliferation incubated for 48 hrs by MTT assay; type: functional, cell-based; conditions: HepG2, 48 h; how it was run: as §1
[10] = tested on: U-266; test: Antiproliferative activity against human U-266 cells assessed as inhibition of cell proliferation incubated for 48 hrs by MTT assay; type: functional, cell-based; conditions: U-266, 48 h; how it was run: as §1

Compound	IC50 [1] [µM]	inhibition at 48 h, 2 µM [2] [%]	inhibition at 2 µM [3] [%]	inhibition at 2 µM [4] [%]	inhibition at 2 µM [5] [%]	inhibition at 2 µM [6] [%]	inhibition at 0.1 µM [7] [%]	IC50 [8] [µM]	IC50 [9] [µM]	IC50 [10] [µM]
Cc1noc(C)c1-c1ccc2c(c1)C(c1ccccc1)N(CCCCCN1CCN(c3ccc4nnc(Cl)n4n3)CC1)C(=O)N2C (stereo not given)	0.0088	9.3	33.8	33.4	39.8	39	48.4	11.8	14	1.99
Cc1noc(C)c1-c1ccc2c(c1)C(c1ccccc1)N(Cc1csc(-c3ccc(F)cc3)n1)C(=O)N2C (stereo not given)		6.8	17	37.9	31.3	31.8	8.4			
Cc1noc(C)c1-c1ccc2c(c1)C(c1ccccc1)N(CCCCCC(=O)N1CCN(c3ccc4nnc(Cl)n4n3)CC1)C(=O)N2C (stereo not given)	0.0092	14.7	25.1	33.6	30.7	38.4	31.3			
Cc1noc(C)c1-c1ccc2c(c1)C(c1ccccc1)N(CCCCCCCC(=O)N1CCN(c3ccc4nnc(Cl)n4n3)CC1)C(=O)N2C (stereo not given)	0.037	0.5	8.8	28.7	13.6	14.1	8.5			
Cc1noc(C)c1-c1ccc2c(c1)C(c1ccccc1)N(CC(=O)N1CCN(c3ccc4nnc(Cl)n4n3)CC1)C(=O)N2C (stereo not given)	0.0056	10.9	27.5	33.4	28.5	48.9	19.8			
Cc1sc2c(c1C)C(c1ccc(Cl)cc1)=N[C@@H](CC(=O)OC(C)(C)C)c1nnc(C)n1-2		6.5	37.9	35.4	22.2	30.3	35.7	28.7	18.4	3.45
Cc1noc(C)c1-c1ccc2c(c1)C(c1ccccc1)NC(=O)N2C (stereo not given)	0.053	6.8	44	33.5	32.5	27.8	13.1	36	18.8	35.4
Cc1noc(C)c1-c1ccc2c(c1)C(c1ccccc1)N(CCCCBr)C(=O)N2C (stereo not given)	0.013									
Cc1noc(C)c1-c1ccc2c(c1)C(c1ccccc1)N(Cc1csc(-c3ccccc3)n1)C(=O)N2C (stereo not given)		4.4	23.5	17.5	34	28.4	10.4			
CCS(=O)(=O)Nc1ccc(Oc2ccc(F)cc2F)c(-c2cn(C)c(=O)c3[nH]ccc23)c1 [MIVEBRESIB]								48.3		2.03
Cc1noc(C)c1-c1ccc2c(c1)C(c1ccccc1)N(Cc1ncc(-c3ccccc3)o1)C(=O)N2C (stereo not given)	0.105	3.7	21.2	34	50.6	30	15.1			
Cc1noc(C)c1-c1ccc2c(c1)C(c1ccccc1)N(CCCCCCN1CCN(c3ccc4nnc(Cl)n4n3)CC1)C(=O)N2C (stereo not given)	0.0031	5.3	20.3	33.1	51.9	44.7	45.5	7.95	9.45	2.12
Cc1noc(C)c1-c1ccc2c(c1)C(c1ccccc1)N(Cc1nnc(-c3ccc(F)cc3)o1)C(=O)N2C (stereo not given)	0.058	0.7	24	26.7	52.8	36.6	26.8			
Cc1nc(-c2ccc(F)cc2)sc1CN1C(=O)N(C)c2ccc(-c3c(C)noc3C)cc2C1c1ccccc1 (stereo not given)		6.5	28.8	33.4	26.4	26	10			
Cc1noc(C)c1-c1ccc2c(c1)C(c1ccccc1)N(Cc1nnc(-c3ccccc3)o1)C(=O)N2C (stereo not given)	0.055	12.4	30.1	34.1	34.7	31.4	26.7	21.2	19.5	3.45
Cc1noc(C)c1-c1ccc2c(c1)C(c1ccccc1)N(Cc1nnc(-c3ccccc3)s1)C(=O)N2C (stereo not given)	0.074	3.3	28.1	35.7	35.2	26.9	20.3			
Cc1noc(C)c1-c1ccc2c(c1)C(c1ccccc1)N(Cc1nc(-c3ccccc3)cs1)C(=O)N2C (stereo not given)		2.7	15.5	29.1	44.5	26.7	12.7			
Cc1nc(-c2ccccc2)sc1CN1C(=O)N(C)c2ccc(-c3c(C)noc3C)cc2C1c1ccccc1 (stereo not given)		4.9	20.1	35.1	29.2	28.3	7.19			
Cc1noc(C)c1-c1ccc2c(c1)C(c1ccccc1)N(CCOCCN1CCN(c3ccc4nnc(Cl)n4n3)CC1)C(=O)N2C (stereo not given)	0.012	6	25.1	34.7	36.7	18.7	29.5	22.9	21	3.05
Cc1noc(C)c1-c1ccc2c(c1)C(c1ccccc1)N(Cc1nc(-c3ccc(F)cc3)cs1)C(=O)N2C (stereo not given)		8.5	16.4	27.4	41.1	33.3	12.6			
